Laboratory results as given in ChEMBL document CHEMBL1122803, “Folate antagonists. 22. Antimalarial and antibacterial effects of 2,4-diamino-6-quinazolinesulfonamides” (1984).
≈ marks a conversion by molar mass, not a printed value.

What was measured:
[1] = system: Plasmodium berghei; assay: Antimalarial activity as toxic deaths 2-5 days post infection for drug-sensitive Plasmodium berghei infected mice (Mus musculus) at 320 mg/kg subcutaneous dose over 72 hrs; format: functional
Method in brief: (§1)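 P. berghei (drug-sensitive) infected mice dosed once subcutaneously 72 h postinfection, compound in sesame or peanut oil. Read-out is the count of deaths on days 2–5 after infection, attributed to drug toxicity. Five animals per dose level, or 10 where indicated.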

[2] = system: Plasmodium berghei; assay: Antimalarial activity as survivor numbers at day 60 for drug-sensitive Plasmodium berghei infected mice (Mus musculus) at 80 mg/kg subcutaneous dose over 72 hr; format: functional
Method in brief: (§2)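 Mice infected with drug-sensitive P. berghei got one subcutaneous dose in sesame or peanut oil 72 h postinfection. Read-out is the number of mice alive at 60 days postinfection, termed "cured", without subinoculation to confirm parasitological cure. Groups of five per dose, or 10 where indicated.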

[3] = system: Plasmodium berghei; assay: Antimalarial activity as toxic deaths 2-5 days post infection for drug-sensitive Plasmodium berghei infected mice (Mus musculus) at 640 mg/kg subcutaneous dose over 72 hr; format: functional; method in brief: as §1
[4] = system: Plasmodium berghei; assay: Antimalarial activity as survivor numbers at day 60 against drug-sensitive Plasmodium berghei infected mice (Mus musculus) at 160 mg/kg subcutaneous dose after 72 hr; format: functional; method in brief: as §2
[5] = system: Plasmodium berghei; assay: Antimalarial activity as survivor numbers at day 60 for drug-sensitive Plasmodium berghei infected mice (Mus musculus) at 40 mg/kg over 72 hr; format: functional; method in brief: as §2
[6] = system: Plasmodium berghei; assay: Antimalarial activity as survivor numbers at day 60 for drug-sensitive Plasmodium berghei infected mice (Mus musculus) at 320 mg/kg subcutaneous dose over 72 hr; format: functional; method in brief: as §2
[7] = system: Plasmodium berghei; assay: Antimalarial activity as survivor numbers at day 60 against drug-sensitive Plasmodium berghei infected mice (Mus musculus) at 20 mg/kg subcutaneous dose after 72 hr; format: functional; method in brief: as §2
[8] = system: Plasmodium berghei; assay: Antimalarial activity as toxic deaths 2-5 days post infection for drug-sensitive Plasmodium berghei infected mice (Mus musculus) at 320 mg/kg subcutaneous dose over 72 hr; format: functional; method in brief: as §1
[9] = system: Plasmodium berghei; assay: Antimalarial activity as survivor number at day 60 for drug-sensitive Plasmodium berghei infected mice (Mus musculus) at 640 mg/kg subcutaneous dose over 72 hr; format: functional; method in brief: as §2
[10] = system: Plasmodium berghei; assay: Antimalarial activity as change in MST for drug-sensitive Plasmodium berghei infected mice (Mus musculus) at 40 mg/kg subcutaneous dose over 72 hr; format: functional
[11] = system: Plasmodium berghei; assay: Antimalarial activity as survivor numbers at day 60 for drug-sensitive Plasmodium berghei infected mice (Mus musculus) at 320 mg/kg subcutaneous dose for 72 hr; format: functional; method in brief: as §2
[12] = system: Plasmodium berghei; assay: Antimalarial activity as change in MST for drug-sensitive Plasmodium berghei infected mice (Mus musculus) at 80mg/kg subcutaneous dose over 72h; format: functional
[13] = system: Plasmodium berghei; assay: Antimalarial activity as change in MST for drug-sensitive Plasmodium berghei infected mice (Mus musculus) at 640 mg/kg subcutaneous dose over 72 hr; format: functional
[14] = system: Plasmodium berghei; assay: Antimalarial activity as change in MST against drug-sensitive Plasmodium berghei infected mice (Mus musculus) at 20 mg/kg subcutaneous dose after 72h; format: functional
[15] = system: Plasmodium berghei; assay: Antimalarial activity as change in MST against drug-sensitive Plasmodium berghei infected mice (Mus musculus) at 160 mg/kg subcutaneous dose after 72h; format: functional
[16] = system: Plasmodium berghei; assay: In vivo antimalarial activity against drug-sensitive Plasmodium berghei in mice (Mus musculus) after 320 mg/kg subcutaneous dose for 72 hrs as survivors 60 days post infection
[17] = system: Mycobacterium tuberculosis; assay: In vitro antibacterial activity against Mycobacterium tuberculosis H37Rv.; format: functional
Method in brief: (§3)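 Mycobacterium tuberculosis tested in vitro by gradient-plate test; minimum inhibitory concentration reported.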

[18] = system: Enterococcus faecalis; assay: In vitro antibacterial activity against Streptococcus faecalis MGH-2.; format: functional
Method in brief: (§4)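 Antibacterial testing in vitro by gradient-plate test. Read-out was the minimum inhibitory concentration, with values exceeding 25 reported as >25.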

[19] = system: Staphylococcus aureus; assay: In vitro antibacterial activity against […] S 18713.; format: functional; method in brief: as §4
[20] = system: Pseudomonas aeruginosa; assay: In vitro against Pseudomonas aeruginosa 28. by gradient-plate test; format: functional; method in brief: as §4
[21] = system: Shigella sonnei; assay: In vitro antibacterial activity against Shigella sonnei C-10.; format: functional; method in brief: as §4
[22] = system: Escherichia coli; assay: Tested in vitro against Escherichia coli Vogel. by gradient-plate test; format: functional; method in brief: as §4
[23] = system: Plasmodium berghei; assay: Antimalarial activity as change in MST for drug-sensitive Plasmodium berghei infected mice (Mus musculus) at 40 mg/kg subcutaneous dose over 72hr; format: functional
[24] = system: Staphylococcus aureus; assay: In vitro antibacterial activity against […] U.C-76.; format: functional; method in brief: as §4
[25] = system: Plasmodium berghei; assay: Antimalarial activity as survivor numbers at day 60 for drug-sensitive Plasmodium berghei infected mice (Mus musculus) at 640 mg/kg subcutaneous dose over 72 hr; format: functional; method in brief: as §2
[26] = system: Escherichia coli; assay: Compound was tested in vitro against Escherichia coli Vogel, by gradient-plate test; format: functional; method in brief: as §4
[27] = system: Pseudomonas aeruginosa; assay: Compound was tested in vitro against Pseudomonas aeruginosa 28, by gradient-plate test; format: functional; method in brief: as §4
[28] = system: Shigella sonnei; assay: Compound was tested in vitro against Shigella sonnei C-10, by gradient-plate test; format: functional; method in brief: as §4
[29] = system: Plasmodium berghei; assay: Antimalarial activity as change in MST for drug-sensitive Plasmodium berghei infected mice (Mus musculus) at 80 mg/kg subcutaneous dose over 72 hr; format: functional
[30] = system: Plasmodium berghei; assay: Antimalarial activity as change in MST for drug-sensitive Plasmodium berghei infected mice (Mus musculus) after 72 hrs at 320 mg/kg subcutaneous dose; format: functional
[31] = system: Plasmodium berghei; assay: Antimalarial activity as change in MST against drug-sensitive Plasmodium berghei infected mice (Mus musculus) at 160 mg/kg subcutaneous dose after 72 hr; format: functional
[32] = system: Plasmodium berghei; assay: Antimalarial activity as change in MST against drug-sensitive Plasmodium berghei infected mice (Mus musculus) at 20 mg/kg subcutaneous dose after 72 hr; format: functional
[33] = system: Enterococcus faecalis; assay: Compound was tested in vitro against Streptococcus faecalis MGH-2. by gradient-plate test.; format: functional; method in brief: as §4
[34] = system: Staphylococcus aureus; assay: Compound was tested in vitro against […] S 18713 by gradient-plate test.; format: functional; method in brief: as §4
[35] = system: Staphylococcus aureus; assay: Compound was tested in vitro against […] U.C-76. by gradient-plate test.; format: functional; method in brief: as §4
[36] = system: Escherichia coli; assay: Compound was tested in vitro against Escherichia coli Vogel. by gradient-plate test.; format: functional; method in brief: as §4
[37] = system: Shigella sonnei; assay: Compound was tested in vitro against Shigella sonnei C-10. by gradient-plate test.; format: functional; method in brief: as §4
[38] = system: Mycobacterium tuberculosis; assay: Compound was tested in vitro against Mycobacterium tuberculosis H37Rv. by gradient-plate test.; format: functional; method in brief: as §3
[39] = system: Pseudomonas aeruginosa; assay: Compound was tested in vitro against Pseudomonas aeruginosa 28. by gradient-plate test.; format: functional; method in brief: as §4
[40] = system: Plasmodium berghei; assay: Antimalarial activity as survivor numbers at day 60 for drug-sensitive Plasmodium berghei infected mice (Mus musculus) at 320 mg/kg over 72 hr; format: functional; method in brief: as §2
[41] = system: Plasmodium berghei; assay: Antimalarial activity as survivor numbers at day 60 for drug-sensitive Plasmodium berghei infected mice (Mus musculus) at 320 mg/kg subcutaneous dose over 72 hrs; format: functional; method in brief: as §2
[42] = system: Plasmodium berghei; assay: Antimalarial activity as survivor numbers at day 60 for drug-sensitive Plasmodium berghei infected mice (Mus musculus) at 40 mg/kg subcutaneous dose over 72 hr; format: functional; method in brief: as §2
[43] = system: Plasmodium berghei; assay: Antimalarial activity as survivor number at day 60 against drug-sensitive Plasmodium berghei infected mice (Mus musculus) at 160 mg/kg subcutaneous dose after 72 hr; format: functional; method in brief: as §2

`Nc1nc(N)c2c(Cl)c(NCc3ccc(Cl)c(Cl)c3)ccc2n1` was tested, and the toxic deaths [1] was 5, the survivors at day 60 [2] was 5 and the toxic deaths [3] was 5. The survivors at day 60 [4] was 5 and the survivors at day 60 [5] was 5.

`CCc1nc(N)nc(N)c1-c1ccc(Cl)cc1` [PYRIMETHAMINE] gave a survivors at day 60 [2] of 3, a survivors at day 60 [6] of 2 and a toxic deaths [3] of 2. For the same molecule, the “Delta MST” value [7] was 7.7 days, the toxic deaths [8] was 3 and the survivors at day 60 [9] was 1. For the same molecule, the “Delta MST” value [10] was 1 days and the survivors at day 60 [4] was 5.

In the case of `CCN(CC)S(=O)(=O)c1ccc2nc(N)nc(N)c2c1`, the “Delta MST” value [11] is reported as 5 days, the “Delta MST” value [12] is reported as 4.3 days and the “Delta MST” value [13] is reported as 5 days. The “Delta MST” value [10] was 3.3 days, the “Delta MST” value [14] was 0.7 days and the “Delta MST” value [15] was 9.4 days.

In the case of `Nc1nc(N)c2cc(S(=O)(=O)N3CCOCC3)ccc2n1`, the survivors at day 60 [16] is reported as 5, the MIC [17] is reported as > 25 µg/mL and the MIC [18] is reported as < 0.25 µg/mL. For the same molecule, the MIC [19] was > 25 µg/mL, the MIC [20] was > 25 µg/mL and the MIC [21] was > 25 µg/mL. For the same molecule, the MIC [22] was > 25 µg/mL, the “Delta MST” value [23] was 4.7 days and the “Delta MST” value [12] was 14.5 days. The MIC [24] was 2 µg/mL (≈ 6.47 µM), the survivors at day 60 [25] was 10 and the survivors at day 60 [4] was 10. For the same molecule, the “Delta MST” value [14] was 1.7 days.

For `Nc1nc(N)c2cc(S(N)(=O)=O)ccc2n1`, the MIC [26] was > 25 µg/mL, the MIC [18] was > 25 µg/mL and the MIC [19] was > 25 µg/mL. The “Delta MST” value [23] was 0.1 days, the MIC [24] was > 25 µg/mL and the MIC [27] was > 25 µg/mL. The “Delta MST” value [13] was 0.3 days, the MIC [28] was > 25 µg/mL and the “Delta MST” value [15] was 0.3 days.

With `CC1(C)N=C(N)N=C(N)N1c1ccc(Cl)cc1.Cl` [CHLORCYCLOGUANIL HYDROCHLORIDE] the “Delta MST” value [29] was 21.6 days, the “Delta MST” value [30] was 3 days and the “Delta MST” value [31] was 5 days. The “Delta MST” value [32] was 7.9 days, the “Delta MST” value [13] was 5 days and the “Delta MST” value [10] was 13.4 days.

In the case of `Nc1nc(N)c2cc(S(=O)(=O)N3CCc4ccccc4C3)ccc2n1`, the “Delta MST” value [29] is reported as 0.7 days, the MIC [33] is reported as > 25 µg/mL and the MIC [34] is reported as > 25 µg/mL. For the same molecule, the MIC [35] was > 25 µg/mL, the MIC [36] was > 25 µg/mL and the MIC [37] was > 25 µg/mL. The MIC [38] was > 25 µg/mL, the “Delta MST” value [30] was 3.9 days and the “Delta MST” value [31] was 0.7 days. For the same molecule, the “Delta MST” value [32] was 0.3 days, the “Delta MST” value [13] was 6.3 days and the “Delta MST” value [10] was 0.3 days. The MIC [39] was > 25 µg/mL.

`CN(C)S(=O)(=O)c1ccc2nc(N)nc(N)c2c1` was tested, and the “Delta MST” value [40] was 5 days, the “Delta MST” value [12] was 16.1 days and the “Delta MST” value [10] was 8.7 days. For the same molecule, the “Delta MST” value [14] was 7.3 days and the “Delta MST” value [15] was 15.9 days.

`Nc1nc(N)c2cc(S(=O)(=O)c3ccc4ccccc4c3)ccc2n1` gave a survivors at day 60 [2] of 5, a survivors at day 60 [41] of 5 and a survivors at day 60 [42] of 5. The survivors at day 60 [43] was 5.
